This is an account of results in ChEMBL document CHEMBL1137210, “DNA binding ligands with improved in vitro and in vivo potency against drug-resistant Staphylococcus aureus” (2004).

Format in all cases: functional
Assay [1] has as its system Staphylococcus aureus. The assay can be described thus: Minimum inhibitory concentration required for antibacterial activity against methicillin-resistant Staphylococcus aureus 27660.
The test system of assay [2] is Staphylococcus aureus. The assay can be described thus: Minimum inhibitory concentration required for antibacterial activity against methicillin-susceptible Staphylococcus aureus 13709.
Assay [3] relates to Staphylococcus aureus. The assay can be described thus: Minimum inhibitory concentration required for antibacterial activity against methicillin-resistant Staphylococcus aureus with 2% human plasma albumin. In short, it runs like this:
(§1)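 MRSA ATCC 27660, with 2% human plasma albumin added to the test medium during MIC determination.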

Assay [4] has as its system Mus musculus. In words: No. of mice survived infected intraperitoneally with methicillin-resistant Staphylococcus aureus after 5 days of treatment at a dose of 1 mg/kg (Total mice tested 5). The method, boiled down:
(§2)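 Mouse peritonitis model: intraperitoneal infection with a 5–10 × LD50 inoculum of MRSA ATCC 27660. A single intravenous dose was given 1 h post-infection, alongside vehicle and vancomycin controls. Animals were monitored for 5 days, with survival as the primary endpoint; 5 mice per dose group.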

Assay [5] relates to Staphylococcus aureus. The assay can be described thus: Minimum inhibitory concentration required for antibacterial activity against methicillin-susceptible Staphylococcus aureus 13709; value ranges from <0.03-0.06.
Assay [6] deals with Mus musculus. In words: No. of mice survived infected intraperitoneally with methicillin-resistant Staphylococcus aureus after 5 days of treatment at a dose of 3 mg/kg (Total mice tested 5). In short, it runs like this:
as §2

Assay [7] deals with Staphylococcus aureus. The assay can be described thus: Minimum inhibitory concentration required for antibacterial activity against methicillin-resistant Staphylococcus aureus 27660; value ranges from 0.03-0.06.
For assay [8], the system named is Mus musculus. In words: No. of mice survived infected intraperitoneally with methicillin-resistant Staphylococcus aureus after 5 days of treatment at a dose of 10 mg/kg (Total mice tested 5). The method, boiled down:
as §2

For assay [9], the system named is Mus musculus. The assay can be described thus: No. of mice survived infected intraperitoneally with methicillin-resistant Staphylococcus aureus after 5 days of treatment at a dose of 25 mg/kg (Total mice tested 5). The note with it: route intravenous. The method, boiled down:
as §2

Assay [10] has as its system Staphylococcus aureus. In words: Minimum inhibitory concentration required for antibacterial activity against methicillin-resistant Staphylococcus aureus with 2% human plasma albumin; value ranges from 0.25-1. In short, it runs like this: as §1
A further assay relates to Enterococcus faecium. The assay can be described thus: Minimum inhibitory concentration required for antibacterial activity against vancomycin-resistant Enterococcus faecium 51559.
A further assay relates to Streptococcus pneumoniae. In words: Minimum inhibitory concentration required for antibacterial activity against penicillin-resistant Streptococcus pneumoniae 51422.
Assay [11] has as its system Staphylococcus aureus. The assay can be described thus: Minimum inhibitory concentration required for antibacterial activity against vancomycin-resistant Staphylococcus aureus HMC3.
The subject of assay [12] is Staphylococcus aureus. The assay can be described thus: Minimum inhibitory concentration required for antibacterial activity against methicillin-resistant Staphylococcus aureus with 2% human plasma albumin; value ranges from 0.13-1. The method, boiled down:
as §1

The subject of assay [13] is Staphylococcus aureus. The assay can be described thus: Minimum inhibitory concentration required for antibacterial activity against methicillin-resistant Staphylococcus aureus with 2% human plasma albumin; value ranges from 0.13-0.25. In short, it runs like this:
as §1

In assay [14] the test system is Staphylococcus aureus. In words: Minimum inhibitory concentration required for antibacterial activity against methicillin-resistant Staphylococcus aureus with 2% human plasma albumin; value ranges from 1-2. In short, it runs like this:
as §1

The test system of assay [15] is Staphylococcus aureus. The assay can be described thus: Minimum inhibitory concentration required for antibacterial activity against methicillin-resistant Staphylococcus aureus 27660; value ranges from 0.25-0.5.
In assay [16] the test system is Staphylococcus aureus. In words: Minimum inhibitory concentration required for antibacterial activity against methicillin-susceptible Staphylococcus aureus 13709; value ranges from 0.13-0.06.
For assay [17], the system named is Staphylococcus aureus. The assay can be described thus: Minimum inhibitory concentration required for antibacterial activity against methicillin-resistant Staphylococcus aureus with 4% human plasma albumin. The method, boiled down: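 MIC against MRSA determined with 4% human plasma albumin present in the test medium.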
In assay [18] the test system is Staphylococcus aureus. In words: Minimum inhibitory concentration required for antibacterial activity against methicillin-susceptible Staphylococcus aureus 13709; value ranges from 0.03-0.06.
The test system of assay [19] is Staphylococcus aureus. The assay can be described thus: Minimum inhibitory concentration required for antibacterial activity against methicillin-resistant Staphylococcus aureus 27660; value ranges from 0.06-0.13.
The mark [20] stands for this setting: Staphylococcus aureus, Plasma, read-out: MIC.

Values after ≈ are worked out from the molar mass of the structure shown. Bounds are passed on as bounds.

Take `Cn1cc(NC(=O)c2ccc(NC(=O)c3cc(NC(=O)c4cc5ccccc5cn4)cn3C)cc2)cc1C(=O)NCCN1CCN(CCO)CC1`: the values for the MIC against Staphylococcus aureus [1], in the assay on Staphylococcus aureus [2] and in the assay with Staphylococcus aureus [3] (setting [20]) were 16 µg/mL (≈ 23.1 µM), 32 µg/mL (≈ 46.3 µM) and more than 32 µg/mL, respectively.
On to `COC1CCN(CCNC(=O)c2cc(NC(=O)c3ccc(NC(=O)c4cc(NC(=O)c5cc6ccccc6cn5)cn4C)cc3)cn2C)CC1`, for which the MIC was determined as 1 µg/mL (≈ 1.48 µM) in the assay with Staphylococcus aureus [1], 1 µg/mL (≈ 1.48 µM) with Staphylococcus aureus [2] and 8 µg/mL (≈ 11.8 µM) in the assay on Staphylococcus aureus [3] (setting [20]).
With `Cn1cc(NC(=O)c2cc3ccccc3cn2)cc1C(=O)Nc1ccc(C(=O)Nc2cn(C)c(C(=O)NCCN3CCC(O)CC3)n2)cc1`, the Efficacy is 0 in the assay on Mus musculus [4], 2 in the assay with Mus musculus [6], 5 in the assay on Mus musculus [8] and 5 in the assay with Mus musculus [9]. The MIC in the assay with Staphylococcus aureus [5] stood at 0.06 µg/mL (≈ 0.0904 µM); in the assay with Staphylococcus aureus [7], 0.06 µg/mL (≈ 0.0904 µM); against Staphylococcus aureus [10] it was 1 µg/mL (≈ 1.51 µM).
In the case of `Cn1cc(NC(=O)c2ccc(NC(=O)c3nc(NC(=O)c4cc5ccccc5cn4)cn3C)cc2)nc1C(=O)NCCN1CCOCC1`, the MIC with Staphylococcus aureus [1] was 0.06 µg/mL (≈ 0.0922 µM); in the assay with Enterococcus faecium, 0.13 µg/mL (≈ 0.2 µM); against Staphylococcus aureus [2] it was 0.13 µg/mL (≈ 0.2 µM); in the assay on Streptococcus pneumoniae, 0.25 µg/mL (≈ 0.384 µM); with Staphylococcus aureus [3] (setting [20]), 1 µg/mL (≈ 1.54 µM).
On to `Cn1cc(NC(=O)c2ccc(NC(=O)c3nc(NC(=O)c4cc5ccccc5cn4)cn3C)cc2)cc1C(=O)NCCN1CCOCC1`, for which the MIC in the assay on Staphylococcus aureus [1] is 16 µg/mL (≈ 24.6 µM); with Enterococcus faecium, 0.5 µg/mL (≈ 0.77 µM); against Staphylococcus aureus [2], 2 µg/mL (≈ 3.08 µM); against Streptococcus pneumoniae, 0.5 µg/mL (≈ 0.77 µM); with Staphylococcus aureus [3] (setting [20]), 32 µg/mL (≈ 49.3 µM).
As to `Cn1cc(NC(=O)c2cc3cc4c(cc3s2)OCO4)cc1C(=O)Nc1ccc(C(=O)Nc2cn(C)c(C(=O)NCCN3CCC(O)CC3)n2)cc1`, the figures for the Efficacy in the assay with Mus musculus [4] and in the assay with Mus musculus [6] were 3 and 4, respectively. For the same molecule, the MIC against Staphylococcus aureus [1] turned out to be 0.008 µg/mL (≈ 0.0112 µM); in the assay on Staphylococcus aureus [2] it was 0.008 µg/mL (≈ 0.0112 µM); in the assay on Staphylococcus aureus [11], 8 ng/mL (≈ 0.0112 µM); against Staphylococcus aureus [12], 1 µg/mL (≈ 1.4 µM).
Regarding `COC1CCN(CCNC(=O)c2nc(NC(=O)c3ccc(NC(=O)c4cc(NC(=O)c5cc6ccccc6cn5)cn4C)cc3)cn2C)CC1`, the minimum inhibitory concentration (MIC) turned out to be 0.03 µg/mL (≈ 0.0443 µM) in the assay on Staphylococcus aureus [1], 0.25 µg/mL (≈ 0.369 µM) against Staphylococcus aureus [13] and 0.03 µg/mL (≈ 0.0443 µM) in the assay with Staphylococcus aureus [2]. The same molecule yielded an Efficacy in the assay on Mus musculus [9] of 2.
As to `COCCN(CCNC(=O)c1nc(NC(=O)c2ccc(NC(=O)c3cc(NC(=O)c4cc5ccccc5cn4)cn3C)cc2)cn1C)CCOC`, the MIC in the assay with Staphylococcus aureus [14] amounted to 2 µg/mL (≈ 2.87 µM); against Staphylococcus aureus [15], 0.5 µg/mL (≈ 0.719 µM); in the assay with Staphylococcus aureus [16] it was 0.13 µg/mL (≈ 0.187 µM). The Efficacy with Mus musculus [9] is reported as 0.
In the case of `Cn1cc(NC(=O)c2cc3ccccc3cn2)cc1C(=O)Nc1ccc(C(=O)Nc2cn(C)c(C(=O)NCCN3CCN(CCO)CC3)n2)cc1`, the MIC with Staphylococcus aureus [1] turned out to be 0.06 µg/mL (≈ 0.0866 µM); against Staphylococcus aureus [2], 0.06 µg/mL (≈ 0.0866 µM); with Staphylococcus aureus [3] (setting [20]), 1 µg/mL (≈ 1.44 µM). This molecule also had an Efficacy with Mus musculus [9] of 5.
Regarding `COCCN(CCNC(=O)c1cc(NC(=O)c2ccc(NC(=O)c3cc(NC(=O)c4cc5ccccc5cn4)cn3C)cc2)cn1C)CCOC`, the MIC was found to be 8 µg/mL (≈ 11.5 µM) in the assay with Staphylococcus aureus [1], 4 µg/mL (≈ 5.76 µM) in the assay on Staphylococcus aureus [2] and 32 µg/mL (≈ 46.1 µM) in the assay on Staphylococcus aureus [3] (setting [20]).
For `Cn1cc(NC(=O)c2ccc(NC(=O)c3cc(NC(=O)c4cc5ccccc5cn4)cn3C)cc2)cc1C(=O)NCCN1CCC(O)CC1`, the values for the MIC in the assay with Staphylococcus aureus [17], against Staphylococcus aureus [1] and in the assay with Staphylococcus aureus [2] were 16 µg/mL (≈ 24.1 µM), 0.5 µg/mL (≈ 0.754 µM) and 0.5 µg/mL (≈ 0.754 µM), respectively.
In the case of `Cn1cc(NC(=O)c2cc3ccccc3cn2)cc1C(=O)Nc1ccc(C(=O)Nc2cn(C)c(C(=O)NCCN3CCOCC3)n2)cc1`, the MIC against Staphylococcus aureus [1] amounted to 0.008 µg/mL (≈ 0.0123 µM); against Enterococcus faecium, 0.008 µg/mL (≈ 0.0123 µM); in the assay with Staphylococcus aureus [2] it was 0.008 µg/mL (≈ 0.0123 µM); with Staphylococcus aureus [11], 8 ng/mL (≈ 0.0123 µM); in the assay with Streptococcus pneumoniae it was 0.03 µg/mL (≈ 0.0462 µM); in the assay on Staphylococcus aureus [3] (setting [20]), 0.13 µg/mL (≈ 0.2 µM). Moreover, the Efficacy in the assay with Mus musculus [8] was 1.
`Cn1cc(NC(=O)c2ccc(NC(=O)c3cc(NC(=O)c4cc5ccccc5cn4)cn3C)cc2)cc1C(=O)NCCN1CCOCC1`: the MIC against Staphylococcus aureus [1] was found to be 0.06 µg/mL (≈ 0.0925 µM); in the assay on Enterococcus faecium, 1 µg/mL (≈ 1.54 µM); with Staphylococcus aureus [18], 0.06 µg/mL (≈ 0.0925 µM); with Staphylococcus aureus [2], 0.06 µg/mL (≈ 0.0925 µM); with Staphylococcus aureus [11] it was 250 ng/mL (≈ 0.385 µM); against Staphylococcus aureus [19], 0.13 µg/mL (≈ 0.2 µM). The MIC was found to be 0.06 µg/mL (≈ 0.0925 µM) in the assay with Streptococcus pneumoniae, 1 µg/mL (≈ 1.54 µM) against Staphylococcus aureus [3] and 1 µg/mL (≈ 1.54 µM) with Staphylococcus aureus [3] (setting [20]). In addition, the figures for the Efficacy in the assay on Mus musculus [6], in the assay with Mus musculus [8] and in the assay with Mus musculus [9] were 0, 3 and 5, respectively.
